Hits are enriched below; roughly 2.9% of the tested compounds scored in any of these assays.
CHO-K1 Ca antag = counter-screen for M1 antagonists: effect in parental CHO-K1 cells | ATP-induced calcium, Fluo-8 fluorescence | inhibition, % at 3 µM | actives 0.6% (n = 360,000) | AID 602250;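 active = inhibition above a per-plate cutoff, the plate's mean sample inhibition plus 3 SD, cut at about 24% in these data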;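 note: 0% = DMSO plus EC80 ATP and 100% = DMSO alone without ATP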
OX1R antag-1 = human HCRTR1 antagonism; O43613; inhibition, % at 5 µM; AID 434989; actives 0.43% (n = 330,000); CHO/OX1R cells, Fluo-8 calcium fluorescence, orexin A;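 active = inhibition above its plate's threshold, mean inhibition of all tested compounds on the plate plus 3 SD, cut at about 37% in these data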;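 note: 0% = orexin A challenge wells and 100% = SB-334867-A antagonist wells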
Target sequence (O43613 whole entry, looked up): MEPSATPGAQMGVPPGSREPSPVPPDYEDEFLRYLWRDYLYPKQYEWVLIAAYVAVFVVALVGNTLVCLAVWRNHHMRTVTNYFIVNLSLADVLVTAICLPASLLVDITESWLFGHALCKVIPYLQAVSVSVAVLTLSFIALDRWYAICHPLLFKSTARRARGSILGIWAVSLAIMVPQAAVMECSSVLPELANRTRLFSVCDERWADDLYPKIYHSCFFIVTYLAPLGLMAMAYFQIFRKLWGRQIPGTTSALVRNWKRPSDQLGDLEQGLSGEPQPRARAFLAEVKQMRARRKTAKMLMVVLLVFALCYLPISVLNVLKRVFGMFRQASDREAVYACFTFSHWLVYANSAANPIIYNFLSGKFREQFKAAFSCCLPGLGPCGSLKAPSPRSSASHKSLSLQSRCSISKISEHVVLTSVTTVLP
CHO-K1 Ca PAM = M1 PAM counterscreen hit in parental CHO-K1 cells. ATP EC20, Fluo-8 calcium fluorescence; 0% at ATP EC20, 100% at ATP max. activation, % at 3 µM. actives 0.02% (n = 360,000). AID 602247;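 active = activation above the run cutoff, the mean activation of all test compounds plus 3 SD, cut at about 40% in these data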;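 note: peak over basal fluorescence ratio in a 140 s read after ATP addition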
CHO-K1 Ca ag = counter-screen for M1 agonists: effect in parental CHO-K1 cells; Fluo-8 calcium fluorescence; scaled to maximal ATP response, vehicle zero; activation, % at 3 µM; actives 0.48% (n = 360,000); in the data active = activation above about 15%;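 note: untransfected CHO-K1 host cells lacking M1 receptor as counterscreen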
CHO parental Ca = counter-screen: ATP calcium response change in parental CHO cells | actives 0.63% (n = 330,000) | parental CHO-K1, ATP-induced calcium, Fluo-8 fluorescence | inhibition, % at 5.6 µM;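 active = inhibition above that plate's mean sample inhibition plus 3 SD, cut at about 26% in these data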;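 note: 0% = ATP-challenged DMSO wells and 100% = DMSO wells without ATP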
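Test system: untransfected parental CHO cell line. Compound: one dose, 5.6 µM nominal. Detection: intracellular calcium via Fluo-8 no-wash fluorescent dye. Measure: % inhibition. Benchmarks: ATP-challenged DMSO wells low, unchallenged DMSO wells high.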
OX1R antag-2 = antagonists of human orexin 1 receptor (OX1R); inhibition, % at 6.6 µM; O43613; actives 1.8% (n = 330,000); OX1R-expressing cells, FRET antagonist read-out; in the data active = inhibition mostly above about 38%, no sharp cut-off; inactive = mostly below about 40%;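 note: 0% = agonist challenge alone and 100% = reference antagonist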
OX1R Fluo8 conf = confirmation of human orexin 1 receptor antagonists; shares compounds with OX1R antag-1; CHO/OX1R cells, orexin A calcium Fluo-8 fluorescence; inhibition, % at 5 µM; actives 38% (n = 1,100); in the data active = inhibition above about 29%;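 note: 0% = agonist challenge alone and 100% = reference antagonist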
CHO Ca triplic = counter-screen for OX1R antagonists: effect in parental CHO cells. inhibition, % at 5.6 µM. parental CHO-K1, ATP-induced calcium, Fluo-8 fluorescence. AID 492965. actives 9.3% (n = 1,100). shares compounds with OX1R antag-1;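 active = inhibition above a per-plate limit, the mean inhibition of that plate's test compounds plus 3 SD, cut at about 25% in these data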;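 note: 0% = ATP challenge with DMSO and 100% = DMSO without ATP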
OX1R HTRF confirm = confirmation of human orexin 1 receptor antagonists, HTRF format; actives 49% (n = 1,800); inhibition, % at 6.6 µM; shares compounds with OX1R antag-2; AID 492964; OX1R-expressing cells, HTRF antagonist assay; in the data active = inhibition above about 55%;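 note: CHO cells expressing OX1R stimulated with orexin A at about EC80; 0% = agonist challenge alone and 100% = reference antagonist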
CHO-K1 HTRF cnt = counter-screen: parental CHO-K1 HTRF response. shares compounds with OX1R antag-2. parental CHO-K1 cells, HTRF counterscreen. inhibition, % at 6.6 µM. actives 48% (n = 1,800); in the data active = inhibition above about 17%;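 note: 0% = agonist challenge with vehicle and 100% = vehicle alone without agonist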
Active calls of the source: *; . = no result shown.

SMILES	CHO-K1 Ca antag	OX1R antag-1	CHO-K1 Ca PAM	CHO-K1 Ca ag	CHO parental Ca	OX1R antag-2	OX1R Fluo8 conf	CHO Ca triplic	OX1R HTRF confirm	CHO-K1 HTRF cnt
COc1cccc(C(=O)Nc2nnc(S(=O)(=O)Nc3cccc(C)c3)s2)c1	4	36	5	0	2	89*	41*	2	75*	2
COc1ccc(CNS(=O)(=O)c2cc(CN3C(=O)c4cccnc4C3=O)ccc2OC)cc1	-17	-18	5	1	-23	16	.	.	.	.
CS(=O)(=O)N(CC(O)Cn1c2ccccc2c2ccccc21)c1ccccc1 (stereo not drawn)	5	27	16	4	13	49*	36*	-2	44	3
CN(Cc1ccccc1)C(=O)CSc1nnc(-c2ccco2)n1-c1ccccc1	-12	38	-1	1	-9	41*	10	-18	44	7
Cc1ccc(/C=N/NC(=O)c2cccs2)cc1[N+](=O)[O-]	-8	30	26	1	-25	109*	15	3	92*	15
COc1ccc(NC(=O)CCNS(=O)(=O)c2cccc3nsnc23)cc1	15	-21	-8	0	-2	52	.	.	.	.
Clc1ccc(NCc2ccsc2)cc1	.	-17	.	.	10	5	.	.	.	.
O=C(Nc1cccc(Br)c1)c1cccc(OC(=S)N2CCOCC2)c1	5	-5	-5	9	18	21	.	.	.	.
N#C/C(=C\c1ccc(C(=O)O)cc1)c1nc2sc3c(c2c(=O)[nH]1)CCCC3	-9	.	14	4	.	.	.	.	.	.
O=C(N/C(=C\c1ccc(F)cc1)C(=O)N1CCOCC1)c1ccccc1	-9	-16	8	1	1	4	.	.	.	.
Cc1ccc(N=C2NC(=O)/C(=C/c3cccn3C)S2)cc1C	-11	57*	4	0	-33	79*	62*	-16	87*	7
CN(CC(O)Cn1c2ccccc2c2ccccc21)S(C)(=O)=O (stereo not drawn)	-10	7	18	2	-3	-5	.	.	.	.
CN(Cc1c(C(=O)N/N=C/c2ccc(O)cc2)nnn1-c1nonc1N)c1ccccc1	15	80*	-6	0	12	95*	37*	8	79*	5
C[C@H](CO)N1C[C@H](C)[C@@H](CN(C)C(=O)NC2CCCCC2)Oc2ccc(NC(=O)C3CC3)cc2C1=O	-11	.	4	0	.	.	.	.	.	.
Cc1[nH]n(-c2ccccc2)c(=O)c1/C=N/N1CCOCC1	-5	-16	-18	0	-20	1	.	.	.	.
CC[C@]12c3[nH]c4cc(-c5ccco5)ccc4c3CCN1C(=O)[C@@H](CC(=O)NC/C=C(\C)CCC=C(C)C)C[C@@H]2C(=O)N1CCN(C(=O)c2ccco2)CC1	-19	94*	25	0	-14	58*	74*	-2	76*	0
CNC(=O)C1CN(C(=O)c2cccc(S(=O)(=O)N3c4ccccc4CC3C)c2)c2ccccc2O1 (stereo not drawn)	-15	36	16	3	-13	40*	20	-8	59*	-5
O=C(CNS(=O)(=O)c1ccc(Br)s1)NCCc1ccc(Cl)cc1	-20	21	-2	2	-7	21	-5	-3	.	.
COc1cccc2sc3cc(C#CC4(O)CCCCC4)ccc3c(=O)c12	-6	87*	13	3	-4	80*	55*	-13	87*	15
COc1ccc(-c2csc(NC(=O)CS(=O)(=O)c3ccc(F)cc3)n2)cc1OC	3	28	-7	4	14	76*	15	-2	25	4
CN(Cc1ccccc1)C(=O)Nc1c(Cl)cccc1Cl	-9	.	7	0	.	.	.	.	.	.
COc1ccc(N=Nc2nc(-c3ccccc3)c(-c3ccccc3)[nH]2)cc1	-2	-20	11	2	-18	19	.	.	.	.
CN(Cc1c(C(=O)N/N=C/c2ccccc2)nnn1-c1nonc1N)c1ccccc1	-1	58*	-16	3	-12	72*	36*	0	83*	4
CCN(CC)c1ccc2cc(-c3nc4ccccc4n3C)c(=O)oc2c1	8	95*	-16	5	6	83*	84*	12	89*	-7
Nn1cnnc1N/N=C/c1cccc(Cl)c1Cl	-7	.	3	0	.	.	.	.	.	.
SMILES	CHO-K1 Ca antag	OX1R antag-1	CHO-K1 Ca PAM	CHO-K1 Ca ag	CHO parental Ca	OX1R antag-2	OX1R Fluo8 conf	CHO Ca triplic	OX1R HTRF confirm	CHO-K1 HTRF cnt
Cc1cccc(OCCCC(=O)Nc2ccc(Cl)c(S(=O)(=O)N3CCOCC3)c2)c1	-8	35	0	9	-12	7	7	8	.	.
COC(=O)C(C(C)=O)C1=C/C(=N\S(=O)(=O)c2ccc(C)cc2)c2ccccc2C1=O (stereo not drawn)	-13	97*	17	3	-9	106*	50*	-12	94*	1
Cc1ccc(S(=O)(=O)N2CCOCC2)cc1C(=O)N1CCC(Cc2ccccc2)CC1	-14	-29	17	4	-22	32	.	.	.	.
COc1c(C)cc(Br)cc1C(=O)Nc1ccc(Cc2ccncc2)cc1	-16	31	10	5	18	41	-9	-5	.	.
CC(C)C[C@H]1CN([C@@H](Cc2ccccc2)CN2CCC[C@H]2CN2C(=O)C(=O)NC[C@@H]2Cc2ccc(O)cc2)C(=O)C(=O)N1CC1CCCCC1	-16	.	15	1	.	.	.	.	.	.
CCn1c(SCC(=O)Nc2sc3c(c2C#N)CCCC3)nnc1-c1ccco1	-11	31	14	2	-22	94*	21	-15	78*	-1
O=C(Nc1ccc(F)c(F)c1)C1CCCN1S(=O)(=O)c1ccc(F)cc1 (stereo not drawn)	-11	37*	11	2	9	74*	42*	-15	70*	0
CCn1c(SCC(=O)Nc2nc(-c3ccccc3)cs2)nnc1-c1ccccc1O	0	79*	8	6	0	86*	-8	-20	86*	-11
CNc1oc(-c2ccccc2Cl)nc1C#N	5	-3	-2	3	-4	20	.	.	.	.
COc1ccc(CNC(=O)CN2C(=O)NC(c3ccccc3)(c3ccccc3)C2=O)cc1	6	-1	-4	0	-21	15	.	.	.	.
CC(NCC(=O)Nc1ccccc1C(=O)NC1CC1)c1ccc(F)cc1F (stereo not drawn)	-17	57*	2	2	-16	68*	44*	-7	87*	2
CCOC(=O)c1[nH]c2ccccc2c1NC(=O)c1ccc(Br)o1	-20	101*	5	3	-13	99*	34*	-3	90*	9
COc1ccc(CCNc2cc(=O)[nH]c(N)n2)cc1	-21	76*	0	0	-4	86*	11	2	55*	6

High-throughput results as filed in PubChem.
